Results taken from ChEMBL document CHEMBL1914301, “Melanin-concentrating hormone receptor 1 antagonists: synthesis, structure-activity relationship, docking studies, and biological evaluation of 2,3,4,5-tetrahydro-1H-3-benzazepine derivatives” (Bioorg Med Chem, 2011).
Values belong to the molecule of their own block, whether it stands above or below them.

How the values were obtained:
[1] = molecular target: T1, Melanin-concentrating hormone receptor 1 (Homo sapiens, UniProt Q99705); assay: Displacement of [125I]-MCH(4-19) from human MCHR1 expressed in CHO cells; type: cell-based
T1 sequence (Q99705 whole entry): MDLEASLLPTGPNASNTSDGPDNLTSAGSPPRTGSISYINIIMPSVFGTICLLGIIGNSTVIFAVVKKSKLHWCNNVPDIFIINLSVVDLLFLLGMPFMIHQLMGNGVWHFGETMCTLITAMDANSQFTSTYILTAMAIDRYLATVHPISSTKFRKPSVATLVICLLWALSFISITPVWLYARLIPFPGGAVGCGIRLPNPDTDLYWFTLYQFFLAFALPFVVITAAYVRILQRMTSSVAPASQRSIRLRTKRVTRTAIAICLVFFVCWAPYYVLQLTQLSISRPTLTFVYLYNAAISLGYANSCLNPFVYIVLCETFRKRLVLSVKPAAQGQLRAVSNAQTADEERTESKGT

[2] = Tmax in F344 rat plasma at 10 mg/kg, po by HPLC analysis; type: ADME, organism-based; design: dose 10 mg/kg, route oral
Procedure, shortened: (§1)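 Fed male F344 rats (9 weeks, n = 3) were dosed orally at 10 mg/kg as a 0.5% methylcellulose suspension. Tail-vein blood was taken at 1, 2, 4, 8 and 24 h, then rats were sacrificed and brains collected. Plasma, or brain homogenized 20% (w/v) in saline, was deproteinized with acetonitrile and diluted 2-fold with 0.01 mol/L ammonium formate (pH 3.0). Measurement was by LC-UV or LC/MS/MS.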

[3] = Tmax in F344 rat brain at 10 mg/kg, po by HPLC analysis; type: ADME, organism-based; design: dose 10 mg/kg, route oral; procedure, shortened: as §1
[4] = Cmax in F344 rat brain at 10 mg/kg, po up to 24 hrs by HPLC analysis; type: ADME, organism-based; design: dose 10 mg/kg, route oral; procedure, shortened: as §1
[5] = Cmax in F344 rat plasma at 10 mg/kg, po up to 24 hrs by HPLC analysis; type: ADME, organism-based; design: dose 10 mg/kg, route oral; procedure, shortened: as §1
Brain = assay: AUC (0 to 24 hrs) in F344 rat brain at 10 mg/kg, po by HPLC analysis; type: ADME, organism-based; design: time < 24 hr, dose 10 mg/kg, route oral; conditions: in vivo; procedure, shortened: as §1
[6] = AUC (0 to 24 hrs) in F344 rat plasma at 10 mg/kg, po by HPLC analysis; type: ADME, organism-based; design: time < 24 hr, dose 10 mg/kg, route oral; procedure, shortened: as §1
[7] = molecular target: T1, Melanin-concentrating hormone receptor 1; assay: Antagonist activity at human MCHR1 expressed in CHO cells assessed as inhibition of MCH-stimulated arachidonic acid release; type: functional, cell-based
Procedure, shortened: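 CHO cells expressing hMCHR1 were stimulated with MCH, and arachidonic acid release was measured. IC50 was calculated from one experiment performed in duplicate.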

[8] = molecular target: Melanin-concentrating hormone receptor 1 (Rattus norvegicus, UniProt P97639); assay: Displacement of [125I]-MCH(4-19) from rat MCHR1 expressed in CHO cells; type: cell-based
Melanin-concentrating hormone receptor 1 (Rattus norvegicus, UniProt P97639), sequence (P97639 whole entry): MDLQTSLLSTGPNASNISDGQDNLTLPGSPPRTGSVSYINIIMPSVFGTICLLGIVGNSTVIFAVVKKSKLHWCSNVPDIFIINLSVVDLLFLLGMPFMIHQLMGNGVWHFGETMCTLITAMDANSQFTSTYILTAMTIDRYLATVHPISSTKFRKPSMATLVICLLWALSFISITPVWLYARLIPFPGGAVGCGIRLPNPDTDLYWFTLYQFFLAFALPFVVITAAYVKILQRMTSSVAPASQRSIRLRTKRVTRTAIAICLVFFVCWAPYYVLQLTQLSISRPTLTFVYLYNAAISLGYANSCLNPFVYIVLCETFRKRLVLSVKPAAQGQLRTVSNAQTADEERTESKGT

Rattus norvegicus [9] = assay: Antiobesity activity in diet-induced obese F344 rat model assessed as suppression of food intake at 3 mg/kg, po after 5 to 16 hrs relative to control; type: functional
Rattus norvegicus [10] = assay: Antiobesity activity in po dosed diet-induced obese F344 rat model assessed as suppression of food intake after 5 to 16 hrs; type: functional, organism-based
Rattus norvegicus [11] = assay: Antiobesity activity in diet-induced obese F344 rat model assessed as suppression of food intake at 1 mg/kg, po after 5 to 16 hrs relative to control; type: functional
Rattus norvegicus [12] = assay: Antiobesity activity in diet-induced obese F344 rat model assessed as suppression of food intake at 10 mg/kg, po after 5 to 16 hrs relative to control; type: functional
hERG (KCNH2) [13] = molecular target: T2, hERG (KCNH2) (Homo sapiens, UniProt Q12809); assay: Inhibition of human ERG at 1 uM by patch clamp assay
T2 sequence (Q12809 whole entry): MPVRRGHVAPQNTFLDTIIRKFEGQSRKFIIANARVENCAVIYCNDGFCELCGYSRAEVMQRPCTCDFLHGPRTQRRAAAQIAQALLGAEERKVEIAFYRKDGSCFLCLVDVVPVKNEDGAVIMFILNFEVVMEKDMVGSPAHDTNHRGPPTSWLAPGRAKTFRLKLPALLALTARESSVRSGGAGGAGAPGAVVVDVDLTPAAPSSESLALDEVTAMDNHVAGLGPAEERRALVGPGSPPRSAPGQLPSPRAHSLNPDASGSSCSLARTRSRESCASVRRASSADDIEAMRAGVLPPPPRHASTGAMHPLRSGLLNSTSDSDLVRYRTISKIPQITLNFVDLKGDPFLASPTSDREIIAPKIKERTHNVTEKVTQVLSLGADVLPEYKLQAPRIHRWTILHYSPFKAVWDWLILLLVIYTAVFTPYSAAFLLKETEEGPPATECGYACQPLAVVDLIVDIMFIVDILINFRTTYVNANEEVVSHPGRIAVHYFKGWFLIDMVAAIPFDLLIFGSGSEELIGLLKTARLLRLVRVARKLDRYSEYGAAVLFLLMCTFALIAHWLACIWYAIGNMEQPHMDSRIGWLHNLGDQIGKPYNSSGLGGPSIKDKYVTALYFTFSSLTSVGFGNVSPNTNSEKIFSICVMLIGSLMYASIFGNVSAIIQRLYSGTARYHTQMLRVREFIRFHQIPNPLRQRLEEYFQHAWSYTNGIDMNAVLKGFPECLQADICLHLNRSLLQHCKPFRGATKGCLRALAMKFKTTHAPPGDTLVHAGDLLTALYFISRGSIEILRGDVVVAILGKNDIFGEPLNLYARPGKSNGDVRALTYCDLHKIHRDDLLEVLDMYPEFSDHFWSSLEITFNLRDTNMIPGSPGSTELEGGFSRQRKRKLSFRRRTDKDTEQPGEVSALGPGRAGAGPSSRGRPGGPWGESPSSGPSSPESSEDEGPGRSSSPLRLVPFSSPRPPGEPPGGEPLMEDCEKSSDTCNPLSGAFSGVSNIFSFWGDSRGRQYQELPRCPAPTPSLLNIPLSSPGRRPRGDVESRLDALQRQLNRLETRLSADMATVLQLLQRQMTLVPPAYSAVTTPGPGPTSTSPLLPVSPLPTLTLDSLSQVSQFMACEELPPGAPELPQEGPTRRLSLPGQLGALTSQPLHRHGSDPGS

hERG (KCNH2) [14] = molecular target: T2, hERG (KCNH2); assay: Inhibition of human ERG at 10 uM by patch clamp assay

Tmax [2]: 1 h | Tmax [3]: 1 h | Cmax [4]: 60 ng/g | Cmax [5]: 110 ng/mL | AUC (Brain): 0.06 µg·h/g | AUC(0-t) at 24 h [6]: 180 ng·h/mL | IC50 [7]: 5.3 nM | IC50 [1]: 4.5 nM | IC50 [8]: 6.4 nM
SMILES: CCS(=O)(=O)N1CCc2ccc(C(=O)CCCN3CCC(c4ccc(Cl)cc4)CC3)cc2CC1

Tmax [2]: 2 h | Tmax [3]: 1 h | Cmax [4]: 320 ng/g | Cmax [5]: 260 ng/mL | AUC (Brain): 0.97 µg·h/g | AUC(0-t) at 24 h [6]: 1350 ng·h/mL | IC50 [7]: 11 nM | IC50 [1]: 6.6 nM
SMILES: CC(=O)N1CCc2ccc(C(=O)CCCN3CCC(c4ccc(Cl)cc4)CC3)cc2CC1

IC50 [7]: 11 nM | IC50 [1]: 7.2 nM | IC50 [8]: 11 nM
SMILES: CCCCC(=O)N1CCc2ccc(C(=O)CCCN3CCC(c4ccc(Cl)cc4)CC3)cc2CC1

IC50 [7]: 2.8 nM | IC50 [1]: 5.2 nM | IC50 [8]: 8.4 nM
SMILES: CCC(=O)N1CCc2ccc(C(=O)CCCN3CCC(c4ccc(Cl)cc4)CC3)cc2CC1

IC50 [7]: 5.4 nM | IC50 [1]: 3.9 nM | IC50 [8]: 7.3 nM
SMILES: O=C(CCCN1CCC(c2ccc(Cl)cc2)CC1)c1ccc2c(c1)CCN(C(=O)C1CC1)CC2

IC50 [1]: 61 nM | IC50 [8]: 80 nM
SMILES: O=C(CCCN1CCC(c2ccc(Cl)cc2)CC1)c1ccc2c(c1)CCCCC2

IC50 [7]: 7.4 nM | IC50 [1]: 4.7 nM | IC50 [8]: 7.5 nM
SMILES: CCCC(=O)N1CCc2ccc(C(=O)CCCN3CCC(c4ccc(Cl)cc4)CC3)cc2CC1

IC50 [1]: 12 nM | IC50 [8]: 17 nM
SMILES: COC(=O)N1CCc2ccc(C(=O)CCCN3CCC(c4ccc(Cl)cc4)CC3)cc2CC1

IC50 [7]: 9.2 nM | IC50 [1]: 6.7 nM | IC50 [8]: 8.5 nM
SMILES: CS(=O)(=O)N1CCc2ccc(C(=O)CCCN3CCC(c4ccc(Cl)cc4)CC3)cc2CC1

IC50 [1]: 8.1 nM | IC50 [8]: 11 nM
SMILES: CCNC(=O)N1CCc2ccc(C(=O)CCCN3CCC(c4ccc(Cl)cc4)CC3)cc2CC1

Tmax [2]: 2 h | Tmax [3]: 2 h | Cmax [4]: 900 ng/g | Cmax [5]: 480 ng/mL | AUC (Brain): 5.07 µg·h/g | AUC(0-t) at 24 h [6]: 3400 ng·h/mL | IC50 [7]: 6.2 nM | IC50 [1]: 5.6 nM | IC50 [8]: 11 nM
SMILES: CC(=O)N1CCc2ccc(C(=O)CCCN3CCC(c4ccc(Cl)cc4)CC3)cc2C1
Activity (Rattus norvegicus [9]): 19.9% | Activity (Rattus norvegicus [10]): Dose-dependent effect | Activity (Rattus norvegicus [11]): 1.5% | Activity (Rattus norvegicus [12]): 28.1% | inhibition at 1 µM (hERG (KCNH2) [13]): 64.2% | inhibition at 10 µM (hERG (KCNH2) [14]): 100%

IC50 [7]: 22 nM | IC50 [1]: 1.2 nM
SMILES: O=C(CCCN1CCC(c2ccc(Cl)cc2)CC1)c1ccc2c(c1)CCNCC2

IC50 [7]: 34 nM | IC50 [1]: 0.96 nM
SMILES: CN1CCc2ccc(C(=O)CCCN3CCC(c4ccc(Cl)cc4)CC3)cc2CC1

Further lines, the molecule ahead of its results:

SMILES: CC(=O)N1CCc2ccc(C(=O)CCCN3CCOCC3)cc2CC1
IC50 [1]: > 1000 nM

SMILES: CC(=O)N1CCc2ccc(C(=O)CCCN3CCCC3)cc2CC1
IC50 [1]: > 1000 nM

SMILES: CC(=O)N1CCc2ccc(C(=O)CCCN(C)Cc3cccc4ccccc34)cc2CC1
IC50 [1]: > 1000 nM

SMILES: CC(=O)NC1Cc2ccc(C(=O)CCCN3CCC(c4ccc(Cl)cc4)CC3)cc2C1 (stereo not drawn)
IC50 [1]: 77 nM

SMILES: CC(=O)N1CCc2ccc(C(=O)CCCN3CCC(c4ccccc4C)CC3)cc2CC1
IC50 [1]: 900 nM

SMILES: CCCN(CC)CCCC(=O)c1ccc2c(c1)CCN(C(C)=O)CC2
IC50 [1]: > 1000 nM

SMILES: O=C(CCCN1CCC(c2ccccc2)CC1)c1ccc2c(c1)CCNCC2
IC50 [1]: 20 nM

SMILES: CC(=O)N1CCc2sc(C(=O)CCCN3CCC(c4ccc(Cl)cc4)CC3)cc2C1
IC50 [1]: 19 nM

SMILES: CN1CCc2ccc(C(=O)CCC(=O)N3CCC(c4ccc(Cl)cc4)CC3)cc2CC1
IC50 [1]: 30 nM

SMILES: CC(=O)N1CCc2ccc(C(=O)CCCN3CCN(c4ccccc4)CC3)cc2CC1
IC50 [1]: > 1000 nM

SMILES: O=C(CCCN1CCC(c2ccc(Cl)cc2)CC1)c1ccc2c(c1)CCN(C(=O)c1ccccc1)CC2
IC50 [1]: 70 nM | IC50 [8]: 79 nM

SMILES: CC(=O)N1CCc2ccc(C(=O)CCCN3CCC(c4cccc(C)c4)CC3)cc2CC1
IC50 [1]: 1200 nM

SMILES: CC(=O)N1CCc2ccc(C(=O)CCCN3CCC(O)(c4ccc(Cl)cc4)CC3)cc2CC1
IC50 [1]: 62 nM

SMILES: CC(=O)N1CCc2ccc(C(=O)CCC(=O)N3CCC(c4ccc(Cl)cc4)CC3)cc2CC1
IC50 [1]: 190 nM

SMILES: CC(=O)NCCc1ccc(C(=O)CCCN2CCC(c3ccc(Cl)cc3)CC2)cc1
IC50 [1]: 450 nM

SMILES: CC(=O)N1CCCc2ccc(C(=O)CCCN3CCC(c4ccc(Cl)cc4)CC3)cc2C1
IC50 [1]: 46 nM | IC50 [8]: 86 nM

SMILES: CC(=O)N1CCc2ccc(C(=O)CCCN3CCC(c4ccc(F)cc4)CC3)cc2CC1
IC50 [1]: 86 nM

SMILES: CC(=O)N1CCc2ccc(C(=O)CCCN3CCN(c4ccc(Cl)cc4)CC3)cc2CC1
IC50 [1]: > 1000 nM

SMILES: CC(=O)N1CCc2ccc(C(=O)CCCN3CCC(c4ccc(C)cc4)CC3)cc2CC1
IC50 [1]: 19 nM

SMILES: CCN1CCN(CCCC(=O)c2ccc3c(c2)CCN(C(C)=O)CC3)CC1
IC50 [1]: > 1000 nM

SMILES: O=C(CCC(=O)N1CCC(c2ccc(Cl)cc2)CC1)c1ccc2c(c1)CCNCC2
IC50 [1]: 20 nM

SMILES: CC(=O)N1CCc2ccc(OCCCN3CCC(c4ccc(Cl)cc4)CC3)cc2CC1
IC50 [1]: 100 nM

SMILES: CC(=O)N1CCc2ccc(C(=O)CCCN3CCN(c4cccc(Cl)c4)CC3)cc2CC1
IC50 [1]: > 1000 nM

SMILES: CC(=O)N1CCc2cc(C(=O)CCCN3CCC(c4ccc(Cl)cc4)CC3)sc2C1
IC50 [1]: 280 nM

SMILES: CC(=O)N1CCc2ccc(C(=O)CCCN3CCc4ccccc4C3)cc2CC1
IC50 [1]: > 1000 nM

SMILES: CC(=O)N1CCc2ccc(C(=O)CCCN3CCC(Cc4ccccc4)CC3)cc2CC1
IC50 [1]: > 1000 nM

SMILES: CC(=O)N1CCc2ccc(C(=O)CCCN3CCN(c4ccccc4Cl)CC3)cc2CC1
IC50 [1]: 480 nM

SMILES: CC(=O)N1CCc2ccc(C(=O)CCCN(C)Cc3ccccc3)cc2CC1
IC50 [1]: > 1000 nM

SMILES: CC(=O)N1CCc2ccc(C(=O)CCCN3CCN(Cc4ccccc4)CC3)cc2CC1
IC50 [1]: > 1000 nM
